Rows were chosen to be rich in hits. Some 2.5% of all compounds tested hit in one or more screens of this group.
NR2E3 ag-1 – human photoreceptor-specific nuclear receptor agonism. Q9Y5X4. CHO-S Gal4-NCOR/VP16-NR2E3 two-hybrid, luciferase. inhibition of corepressor binding, % at 3.98 µM. 0.35% of 360,000 active. AID 602229;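 active = inhibition above the mean of all tested compounds plus 3 SD, cut at about 70% in these data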;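 also: 0% = DMSO with NR2E3 transfected cells and 100% = cells lacking NR2E3 construct; higher means lower luciferase signal from less NR2E3 corepressor binding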
Target sequence (Q9Y5X4 whole entry, looked up, the tested form may be a part): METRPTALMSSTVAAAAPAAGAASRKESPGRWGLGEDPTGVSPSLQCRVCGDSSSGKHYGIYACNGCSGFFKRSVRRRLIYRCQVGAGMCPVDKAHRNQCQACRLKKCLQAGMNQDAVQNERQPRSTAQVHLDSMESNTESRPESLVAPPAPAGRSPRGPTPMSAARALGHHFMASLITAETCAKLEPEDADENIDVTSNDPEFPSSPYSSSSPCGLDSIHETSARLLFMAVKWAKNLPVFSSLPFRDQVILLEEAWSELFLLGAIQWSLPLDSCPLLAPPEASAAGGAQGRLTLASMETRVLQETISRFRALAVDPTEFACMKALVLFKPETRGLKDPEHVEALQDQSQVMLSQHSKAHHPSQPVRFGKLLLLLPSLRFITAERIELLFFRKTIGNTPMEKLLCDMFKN
MsrA act – activates bovine MsrA enzyme; purified bovine MsrA, absorbance read-out; activation, % at 10.6 µM; 0.3% of 360,000 active; AID 602163; in the data active = activation above about 7.5%;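 also: 0% = vehicle and 100% = reference activator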
NR2E3 ag-2 – NR2E3 (human) agonism; Q9Y5X4; GST-NR2E3/biotin-RetCOR TR-FRET, 1536-well; inhibition of corepressor binding, % at 4.78 µM; 0.12% of 320,000 active; AID 2300;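 active = percent inhibition above the cutoff of mean plus 3 SD of all tested compounds, set per screening campaign, cut at about 20% in these data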;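 also: 0% = DMSO wells and 100% = biotin wells as full block of FRET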
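Material: NR2E3–RetCOR corepressor complex / Amount: 1.35 nM GST-NR2E3 / Medium: Tris pH 7.5 / Compound: single nominal compound dose of 4.8 µM / Incubation: 5 h at 4 °C / Technique: TR-FRET, Eu(K)-anti-GST donor, streptavidin-D2 acceptor, ex 340, em 617/671 nm / Read-out basis: percent loss of FRET ratio relative to control wells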
NadD inh – inhibitors of Staphylococcus aureus NadD. AID 602399. purified NadD enzyme, colorimetric absorbance read-out. 0.78% of 360,000 active. inhibition, % at 20 µM; in the data active = inhibition above about 26%
MsrA inh – bovine MsrA inhibition | 0.75% of 360,000 active | inhibition, % at 15.5 µM | purified bovine MsrA, absorbance read-out | AID 651718;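 also: 0% = vehicle wells with enzyme and 100% = reference inhibitor wells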
GalR3 antag – human GalR3 antagonism | O60755 | inhibition, % at 3 µM | HEK293 GalR3-CNG cAMP membrane potential fluorescence; galR3 body fused to GalR1 C-terminus | 0.44% of 360,000 active;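 active = inhibition above the screen-wide average plus 3 SD, cut at about 13% in these data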;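 also: forskolin and galanin both at EC90 stimulate the cells; cAMP rise reported by CNG channel membrane potential dye signal; 0% = forskolin plus galanin with DMSO and 100% = forskolin alone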
MsrA conf – bovine MsrA inhibition, confirmed. shares compounds with MsrA inh. purified bovine MsrA, absorbance read-out. inhibition, % at 15.5 µM. 41% of 2,300 active;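 also: coupled to thioredoxin reductase with NADPH and selenocystamine and DMSO as substrate; 0% = vehicle only and 100% = full effect of reference inhibitor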
Active calls of the source: *; · = no result shown. Rule as the data show it, unless noted: active = inhibition above about 4.5%; inactive = the rest.

SMILES	NR2E3 ag-1	MsrA act	NR2E3 ag-2	NadD inh	MsrA inh	GalR3 antag	MsrA conf
Brc1ccc(OCCN2CCOCC2)cc1	4	-1	3	0	0	-9	·
CCCCCOC(=O)C(C)c1c(C)[nH]c(=S)[nH]c1=O (stereo not given)	4	-1	2	4	13*	-3	8.8*
O=C(COC(=O)Cc1ccccc1F)Nc1ccc2c(c1)OCO2	-5	-5	-2	-4	-2	-9	·
COc1cccc(C(O)c2nccn2Cc2ccccc2)c1OC (stereo not given)	-13	-2	·	-2	12*	-5	4
NC(=O)c1sc2nc3c(c(-c4ccco4)c2c1N)CCC3	0	0	11	8	1	-6	·
Fc1ccccc1Nc1nc(Cl)nc(Cl)n1	-35	-2	-2	-5	1	-6	·
COc1cc(OC)c(OC)cc1/C=N/NC(=S)NCCN1CCOCC1	-16	-3	1	-8	5.1*	-1	4
COc1cccc(/C=C2/SC(=O)N(CC(=O)N3CCc4ccccc4C3)C2=O)c1OCC(=O)O	-28	-6	-1	5	4.8*	1	4
Cc1cc(-c2ccc(/C=N/n3cnnc3)o2)ccc1Cl	-17	-5	4	-1	4.8*	-10	3
COc1ccc(/C=N/n2c(C3CCCCC3)n[nH]c2=S)c(OC)c1	2	1	1	6	8.8*	-11	8.6*
CC(=O)c1c(C)[nH]c(C2=NNC(=NCc3ccccc3)SC2)c1C	6	-11	-3	11	5.0*	-9	2
O=C1N/C(=N\S(=O)(=O)Cc2ccccc2)S/C1=C/c1cccc([N+](=O)[O-])c1	0	-3	1	7	5.6*	-6	4
CCCCN(C)C(=O)c1cc2cc3cc(OC)ccc3nc2o1	-81	-7	0	2	3	-6	·
COc1cc2ncnc(NCc3ccc(C)o3)c2cc1OC	-8	3	0	-4	1	-1	·
COc1cc(/C=N/NC(=O)C(=O)NCC2CCCO2)ccc1O (stereo not given)	3	-8	0	1	4.8*	-2	4
CCCCC1=CC2=CC(=O)C(C)(OC(=O)CCC(=O)OC)C(=O)C2=CO1 (stereo not given)	·	·	1	·	·	·	·
CCCS(=O)(=O)N1CCc2ccc(NC(=O)c3ccccc3Cl)cc2C1	-9	-1	-2	-3	0	-9	·
O=C1CCCC/C1=C\Nc1ccc(O)cc1	4	-3	4	-2	3	-2	·
CCOC(=O)c1nnsc1Nc1ccc(C)c(C)c1	-62	0	-1	-1	8.2*	-7	7.0*
COc1ccc(CCC(=O)Nc2ccc(S(=O)(=O)NC3=NCCCCC3)cc2)cc1	-32	-2	·	-6	-1	-3	·
COc1cc(/C=N\NC(=O)c2c(C)nc3cc(C)ccn23)ccc1O	15	-11	1	2	7.1*	2	6.4*
O=[N+]([O-])c1cccc(S(=O)(=O)c2ccc(N3CCCCC3)c([N+](=O)[O-])c2)c1	-11	-4	1	-8	1	-6	·
CCc1n[nH]c(=S)n1/N=C/c1cc(Br)c(OC)cc1OC	-9	-5	-3	-3	16*	1	10*
CNC(=O)c1[nH]cnc1C(=O)Nc1cccc(C)c1	-27	-4	0	-6	0	-5	·
Cc1ccc(NC(=O)CN2C(=O)c3ccccc3C2=O)c(C)c1	22	-10	5	0	0	-10	·
SMILES	NR2E3 ag-1	MsrA act	NR2E3 ag-2	NadD inh	MsrA inh	GalR3 antag	MsrA conf
COc1ccc(Oc2nnnn2-c2ccccc2)cc1	-21	0	2	1	1	-3	·
CCN(c1cc(C)cc(C)c1)S(=O)(=O)c1nnc(NC(=O)c2ccco2)s1	-23	3	3	8	4	4	·
O=C1NC[C@H](c2ccccc2)OC(=O)[C@H](Cc2ccc(F)cc2)CC/C=C/C[C@H]1CC(=O)N(CCO)Cc1ccccc1	36	-3	·	-5	1	-2	·
O=C(NCc1ccco1)c1cc(-c2ccccc2)nc2ccccc12	-14	-4	-2	-4	1	0	·
COc1ccc(-c2nc(=S)c3c(n2CCN2CCOCC2)CC(C)(C)OC3)cc1	-21	-12	3	-1	4.9*	-1	4
CCCCNC(=O)C[C@@H]1C[C@@]2(C(=O)OC)CC(C)(C)CC=C2N(Cc2ccccc2)C1=O	·	·	·	·	0	-8	·
COc1ccc(/C=C2\SC(N)=NC2=O)cc1	-81	-4	·	3	4.8*	-13	5.0*
Cc1cc(C(=O)COC(=O)c2ccccc2NCCO)c(C)n1CC1CCCO1 (stereo not given)	13	-8	1	-2	1	-2	·
CN(/N=C/C=C/c1ccccc1)c1cc(=O)n(C)c(=O)[nH]1	-32	-11	-3	-6	12*	-2	9.1*
N=c1n(N)c2ccccc2n1CC(=O)c1ccc(Br)cc1	-140	-3	1	-1	-1	-1	·
CC1(C)CC(N2CCOCC2)=CC(=[N+]2CCOCC2)C1	-7	-9	4	11	10*	-6	5.5*
COc1cc(/C=C2/NC(=O)N(Cc3ccccc3F)C2=O)cc(OC)c1O	-1	-4	4	2	5.0*	-1	2
CCOc1ccc(/C=C/C(=O)c2c(O)cc(C)oc2=O)cc1	-119	-5	-2	-2	1	-7	·
Cc1cc(C)n(C(=O)C(C(=O)c2ccccc2)C(C)C)n1 (stereo not given)	-4	-3	-1	-4	0	-4	·
Cc1ccn2c(=O)c(C(=O)O)cnc2c1	0	-2	3	1	4.7*	-2	4
c1ccc(CN=C2NN=C(c3ccccc3)CS2)cc1	-70	-4	1	9	0	-5	·
S=c1[nH]ncc2ccccc12	-5	0	4	1	4	-1	·
COCCNCc1ccc(C(C)C)cc1	-2	-4	-4	-1	2	0	·
O=C(N/N=C/c1sc(=O)n(-c2ccccc2)c1Cl)c1ccncc1	-21	-1	4	0	7.5*	-5	4.8*
N#C/C(=C\c1ccco1)C(=O)Nc1cccc2ncccc12	-9	-6	-2	2	6.0*	-3	5.3*
Cc1ccccc1OCc1nc(-c2ccccc2)no1	-78	-8	3	-6	0	-3	·
CC(C)c1ccc(C2/C(=C(/O)c3ccccc3)C(=O)C(=O)N2CCCN2CCOCC2)cc1 (stereo not given)	-16	-2	-2	6	2	-11	·
COc1ccc(CCNc2cc(N3CCN(C(=O)c4ccc(C)cc4)CC3)ccc2[N+](=O)[O-])cc1OC	·	·	1	·	·	·	·

Screens (PubChem BioAssay)
